Measurements as given in ChEMBL document CHEMBL1122654, “Phosphorus analogues of gamma-aminobutyric acid, a new class of anticonvulsants” (J Med Chem, 1984).
The source made the active and inactive calls.

Experiments:
[1] = Partition coefficient (logP); assay type: physicochemical; details: octanol/water
[2] = target: GABA B receptor (Rattus norvegicus) (UniProt Q9Z0U4+O88871); experiment: Displacement of [3H]GABA from GABA-B binding sites in brain homogenates (relative to 100 uM baclofen) at 100 uM; assay type: tissue-based
How it was run: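 Rat brain membrane binding (male Sprague-Dawley) using 10 nM [3H]GABA, with 100 µM isoguvacine present to block GABA-A sites. Test concentration 100 µM. Percent inhibition expressed relative to 100 µM baclofen. Mean of two separate experiments, each in triplicate.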

[3] = target: T1, GABA-A receptor; anion channel (Rattus norvegicus) (UniProt O09028+P15431+P18506+P18508+P19969+P20236+P23574+P23576+P28471+P28473+P30191+P62813+P63079+P63138+Q91ZM7+Q9ES14); experiment: Displacement of [3H]-GABA from Gamma-aminobutyric acid A receptor binding sites in brain homogenates (relative to 1 mM GABA) at 100 uM; assay type: tissue-based
How it was run: (§1)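 Male Sprague-Dawley rat brain, frozen, homogenized in 50 mM Tris-citrate (pH 7.1 at 4 °C). Membranes treated with 0.05% Triton X-100 for 30 min at 37 °C and resuspended at 0.5–1.0 mg/mL protein. Incubated with 8 nM [3H]GABA for 5 min at 4 °C, stopped by centrifugation, and counted by scintillation. Test concentration 100 µM. Expressed as percent of the inhibition given by 1 mM GABA. Mean of two experiments, each in triplicate.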

Mus musculus [4] = experiment: In vivo anticonvulsant activity against electric shock induced seizures(MES) in mice 0.5 hr after ip administration; inactive at 600 mg/kg; assay type: functional, organism-based; parameters: dose 600 mg/kg
Mus musculus [5] = experiment: In vivo anticonvulsant activity against pentylene tetrazole seizure threshold(SMC) in mice 0.5 hr after sc administration; inactive at 600 mg/kg; assay type: functional, organism-based; parameters: dose 600 mg/kg
Mus musculus [6] = experiment: In vivo anticonvulsant activity against pentylene tetrazole seizure threshold(SMC) in mice 4 hr after sc administration; inactive at 600 mg/kg; assay type: functional, organism-based; parameters: dose 600 mg/kg
Mus musculus [7] = experiment: In vivo neurotoxicity at 600 mg/kg, number of animals exhibiting neurotoxicity in the rotarod test / number of animals tested 4 hr; assay type: toxicity, organism-based; parameters: dose 600 mg/kg
Mus musculus [8] = experiment: In vivo neurotoxicity at 600 mg/kg, number of animals exhibiting neurotoxicity in the rotarod test / number of animals tested at 0.5 hr; assay type: toxicity, organism-based; parameters: dose 600 mg/kg
Mus musculus [9] = experiment: In vivo anticonvulsant activity against electric shock induced seizures(MES) in mice 4 hr after ip administration; inactive at 600 mg/kg; assay type: functional, organism-based; parameters: dose 600 mg/kg
Mus musculus [10] = experiment: In vivo anticonvulsant activity against electric shock induced seizures(MES) in mice 0.5 hr after ip administration; active at 600 mg/kg; assay type: functional, organism-based; parameters: dose 600 mg/kg
Mus musculus [11] = experiment: In vivo anticonvulsant activity against electric shock induced seizures(MES) in mice 0.5 hr after ip administration; ++ indicates activity at 300 mg/kg.; assay type: functional, organism-based; parameters: dose 300 mg/kg
Mus musculus [12] = experiment: In vivo anticonvulsant activity against electric shock induced seizures(MES) in mice 4 hr after ip administration; + indicates activity at 600 mg/kg.; assay type: functional, organism-based; parameters: dose 600 mg/kg
Mus musculus [13] = experiment: In vivo anticonvulsant activity against pentylene tetrazole seizure threshold(SMC) in mice 0.5 hr after sc administration; + indicates activity at 600 mg/kg.; assay type: functional, organism-based; parameters: dose 600 mg/kg
Mus musculus [14] = experiment: In vivo anticonvulsant activity against pentylene tetrazole seizure threshold(SMC) in mice 4 hr after sc administration; + indicates activity at 600 mg/kg.; assay type: functional, organism-based; parameters: dose 600 mg/kg
Mus musculus [15] = experiment: In vivo neurotoxicity at 600mg/kg, number of animals exhibiting neurotoxicity in the rotarod test / number of animals tested 0.5 hr; 4/4; assay type: toxicity, organism-based
Mus musculus [16] = experiment: In vivo neurotoxicity at 600 mg/kg, number of animals exhibiting neurotoxicity in the rotarod test / number of animals tested 4 hr; 1/2; assay type: toxicity, organism-based; parameters: dose 600 mg/kg
Mus musculus [17] = experiment: In vivo anticonvulsant activity against electric shock induced seizures(MES) in mice 0.5 hr after ip administration; active at 300 mg/kg; assay type: functional, organism-based; parameters: dose 300 mg/kg
Mus musculus [18] = experiment: In vivo anticonvulsant activity against electric shock induced seizures(MES) in mice 4 hr after ip administration; active at 300 mg/kg; assay type: functional, organism-based; parameters: dose 300 mg/kg
Mus musculus [19] = experiment: In vivo anticonvulsant activity against pentylene tetrazole seizure threshold(SMC) in mice 0.5 hr after sc administration; active at 600 mg/kg; assay type: functional, organism-based; parameters: dose 600 mg/kg
[20] = target: T1, GABA-A receptor; anion channel (Rattus norvegicus); experiment: Displacement of [3H]GABA from Gamma-aminobutyric acid A receptor binding sites in brain homogenates (relative to 1 mM GABA) at 100 uM; assay type: tissue-based; how it was run: as §1
Mus musculus [21] = experiment: In vivo anticonvulsant activity against electric shock induced seizures(MES) in mice 0.5 hr after ip administration; + indicates activity at 600 mg/kg.; assay type: functional, organism-based; parameters: dose 600 mg/kg
Mus musculus [22] = experiment: In vivo anticonvulsant activity against electric shock induced seizures(MES) in mice 4 hr after ip administration; + indicates activity at 600 mg/kg; assay type: functional, organism-based; parameters: dose 600 mg/kg
Mus musculus [23] = experiment: In vivo anticonvulsant activity against pentylene tetrazole seizure threshold(SMC) in mice 0.5 hr after sc administration; +++ indicates activity at 100 mg/kg; assay type: functional, organism-based; parameters: dose 100 mg/kg
Mus musculus [24] = experiment: In vivo anticonvulsant activity against pentylene tetrazole seizure threshold(SMC) in mice 4 hr after sc administration; - indicates inactive at 600 mg/kg; assay type: functional, organism-based; parameters: dose 600 mg/kg
Mus musculus [25] = experiment: In vivo neurotoxicity at 600 mg/kg, number of animals exhibiting neurotoxicity in the rotarod test / number of animals tested 4 hr; 0/2; assay type: toxicity, organism-based; parameters: dose 600 mg/kg
Mus musculus [26] = experiment: In vivo neurotoxicity at 600 mg/kg, number of animals exhibiting neurotoxicity in the rotarod test / number of animals tested at 0.5 hr; 0/4; assay type: toxicity, organism-based; parameters: dose 600 mg/kg

SMILES: COP(=S)(OC)Oc1ccc([N+](=O)[O-])c(Cl)c1 [CHLORTHION]
- logP [1]: 3.45

SMILES: CCOP(=S)(OCC)Oc1ccccc1
- logP [1]: 3.46

SMILES: CCOP(=S)(OCC)Oc1ccc(SC)cc1Cl
- logP [1]: 4.4

SMILES: CCOP(=S)(OCC)Oc1ccccc1NC(C)=O
- inhibition [2]: 35%

SMILES: NCCCP(=O)(O)O
- inhibition [2]: 91%
- inhibition [3]: 12%
- Anticonvulsant activity (Mus musculus [4]): inactive
- Anticonvulsant activity (Mus musculus [5]): inactive
- Anticonvulsant activity (Mus musculus [6]): inactive
- Toxicity (Mus musculus [7]): Not Active
- Toxicity (Mus musculus [8]): Not Active
- Anticonvulsant activity (Mus musculus [9]): inactive

SMILES: COP(=S)(OC)Oc1ccc([N+](=O)[O-])cc1 [METHYL PARATHIONE]
- logP [1]: 2.51

SMILES: CCOP(=O)(OCC)Oc1ccc(SC)c(Cl)c1
- logP [1]: 3.21

SMILES: NCCOP(=O)(O)Oc1ccccc1
- inhibition [2]: 40%
- inhibition [3]: 13%
- Anticonvulsant activity (Mus musculus [4]): inactive
- Anticonvulsant activityAnticonvulsant activity (Mus musculus [5]): inactive
- Anticonvulsant activity (Mus musculus [6]): inactive
- Anticonvulsant activity (Mus musculus [9]): inactive

SMILES: CC1(C)COP(=S)(c2ccccc2)N1 (stereo not given)
- inhibition [2]: 15%
- Anticonvulsant activity (Mus musculus [10]): active at 600 mg/kg

SMILES: CC(C)(C)CC(C)(C)NP(=O)(Oc1ccccc1)Oc1ccccc1
- inhibition [2]: 65%
- Anticonvulsant activity (Mus musculus [10]): active at 600 mg/kg

SMILES: CCOP(=O)(OCC)c1cccc(N)c1
- Anticonvulsant activity (Mus musculus [11]): activity at 300 mg/kg
- Anticonvulsant activity (Mus musculus [12]): activity at 300 mg/kg
- Anticonvulsant activity (Mus musculus [13]): activity at 300 mg/kg
- Anticonvulsant activity (Mus musculus [14]): activity at 300 mg/kg
- Toxicity (Mus musculus [15]): 4
- Toxicity (Mus musculus [16]): 1

SMILES: CCOP(=O)(OCC)Oc1ccccc1NC(C)=O
- Anticonvulsant activity (Mus musculus [17]): active at 300 mg/kg
- Anticonvulsant activity (Mus musculus [18]): active at 300 mg/kg
- Anticonvulsant activity (Mus musculus [19]): active at 300 mg/kg

SMILES: COP(=S)(OC)Oc1cccc(NC(C)=O)c1
- inhibition [20]: inactive

SMILES: Nc1cccc(P(=O)(Oc2ccccc2)Oc2ccccc2)c1
- inhibition [2]: 51%

SMILES: CCOP(=S)(OCC)Oc1ccc([N+](=O)[O-])cc1 [PARATHION]
- logP [1]: 2.98

SMILES: COP(=O)(OC)Oc1ccc([N+](=O)[O-])cc1Cl
- logP [1]: 1.83

SMILES: CC(CNP(=O)(Oc1ccccc1)Oc1ccccc1)NP(=O)(Oc1ccccc1)Oc1ccccc1 (stereo not given)
- inhibition [2]: 20%

SMILES: COP(=O)(OC)c1cccc(N)c1
- inhibition [2]: 13%
- inhibition [3]: 13%
- Anticonvulsant activity (Mus musculus [21]): Active
- Anticonvulsant activity (Mus musculus [22]): Active
- Anticonvulsant activity (Mus musculus [23]): Active
- Anticonvulsant activity (Mus musculus [24]): inactive
- Toxicity (Mus musculus [25]): 0
- Toxicity (Mus musculus [26]): 0

SMILES: Nc1cccc(P(=O)(O)O)c1
- Toxicity (Mus musculus [25]): 0
- Toxicity (Mus musculus [26]): 0

SMILES: COP(=O)(OC)Oc1cc(C)c([N+](=O)[O-])c(C)c1
- logP [1]: 2.57

SMILES: COP(=O)(OC)Oc1ccc([N+](=O)[O-])c(C)c1 [FENITROXON]
- logP [1]: 1.69
